Experimental data taken from ChEMBL document CHEMBL2046315, “Design, synthesis and structure-activity relationships of 5-alkylaminolquinolines as a novel series of CRF1 receptor antagonists” (Bioorg Med Chem Lett, 2012).

Columns and labels:
[1] = molecular target: T1, Corticotropin-releasing factor receptor 1 (Homo sapiens, UniProt P34998); test: Displacement of [125I]-CRF from human CRF1 receptor expressed in HEK293 cells after 2 hrs by scintillation proximity assay; format: cell-based
T1 sequence (P34998 whole entry): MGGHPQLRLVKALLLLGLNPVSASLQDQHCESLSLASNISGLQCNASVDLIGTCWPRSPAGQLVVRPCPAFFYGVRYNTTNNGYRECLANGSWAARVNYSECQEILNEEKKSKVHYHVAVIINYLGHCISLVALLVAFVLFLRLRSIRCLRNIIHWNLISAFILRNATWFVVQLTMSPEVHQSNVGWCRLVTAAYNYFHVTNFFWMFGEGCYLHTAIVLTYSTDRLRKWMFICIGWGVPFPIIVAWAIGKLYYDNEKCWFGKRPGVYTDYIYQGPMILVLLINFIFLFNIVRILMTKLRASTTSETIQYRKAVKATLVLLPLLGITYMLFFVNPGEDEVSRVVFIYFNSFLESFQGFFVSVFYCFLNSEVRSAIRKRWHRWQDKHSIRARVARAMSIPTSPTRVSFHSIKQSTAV
Summary of the method: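 Membranes (5 µg/well) with WGA-coated SPA beads and 0.1 nM [125I]-human/rat CRF. Assay buffer is phosphate-buffered saline with 10 mM MgCl2, 2 mM EGTA, 1.5% BSA and protease inhibitors, pH 7.0. Nonspecific binding defined with 0.4 µM sauvagine. Incubated over 2 h at room temperature and counted after centrifugation. Specific binding expressed as % of total; IC50 from concentration-response curve.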

[2] = molecular target: T1, Corticotropin-releasing factor receptor 1; test: Antagonist activity at human CRF1 receptor expressed in HEK293 cells assessed as inhibition of CRF-stimulated intracellular cAMP accumulation preincubated for 30 mins measured after 30 mins by enzyme immunoassay; format: functional, cell-based
Summary of the method: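 Cells seeded at 5 × 10^4/well in DMEM with 0.1% FBS and 1 mM IBMX, pre-incubated 30 min, then test compound added for 30 min at 37 °C. Stimulation with 1 nM human/rat CRF for 30 min at 37 °C, followed by cell lysis. cAMP measured by EIA, basal (no CRF) subtracted, expressed as % of total production. IC50 from concentration-response curve.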

## CCCN(CCC)c1cccc2nc(Oc3c(C)cc(C)cc3C)c(C)cc12
[1]
  IC50: 79 nM

## CCCN(CCC)c1cccc2nc(Oc3c(OC)cc(COC)cc3OC)c(C)cc12
[2]
  IC50: 163 nM
[1]
  IC50: 138 nM

## COCc1cc(OC)c(Oc2nc3cccc(N(CC4CCOCC4)CC4CC4)c3cc2C)c(OC)c1
[1]
  IC50: 762 nM

## CCN(CC1CCOCC1)c1cccc2nc(Oc3c(OC)cc(COC)cc3OC)c(C)cc12
[1]
  IC50: 646 nM

## COCc1cc(OC)c(Oc2nc3cccc(N(CC4CC4)C4CCOCC4)c3cc2C)c(OC)c1
[1]
  IC50: 157 nM

## CCN(c1cccc2nc(Oc3c(OC)cc(COC)cc3OC)c(C)cc12)C1CCOCC1
[1]
  IC50: 323 nM

## CCC(CC)Nc1cccc2nc(Oc3c(OC)cc(COC)cc3OC)c(C)cc12
[1]
  IC50: > 1000 nM

## COCc1cc(OC)c(Oc2nc3cccc(NC4CCCCC4)c3cc2C)c(OC)c1
[1]
  IC50: > 1000 nM

## CCN(Cc1ccncc1)c1cccc2nc(Oc3c(OC)cc(COC)cc3OC)c(C)cc12
[1]
  IC50: > 1000 nM

## CCN(CC)c1cccc2nc(Oc3c(OC)cc(COC)cc3OC)c(C)cc12
[2]
  IC50: 167 nM
[1]
  IC50: 70 nM

## CCCN(CCC)c1cccc2nc(Nc3c(C)cc(C)cc3C)c(C)nc12
[2]
  IC50: 563 nM
[1]
  IC50: 155 nM

## CCCC(CCC)Nc1cccc2nc(Nc3c(C)cc(C)cc3C)c(C)nc12
[1]
  IC50: 197 nM

## CCCN(CCC)c1cccc2nc(Nc3c(C)cc(C)cc3C)c(=O)[nH]c12
[2]
  IC50: 469 nM
[1]
  IC50: 100 nM

## CCCN(CCC)c1cccc2nc(Nc3c(C)cc(C)cc3C)c(=O)n(C)c12
[1]
  IC50: 672 nM

## CCCN(CCC)c1cccc2nc(N(C)c3c(C)cc(C)cc3C)c(=O)n(C)c12
[1]
  IC50: > 1000 nM

## CCCN(CCC)c1cccc2nc(Nc3c(C)cc(C)cc3C)c(C)cc12
[2]
  IC50: 372 nM
[1]
  IC50: 88 nM

## Cc1cc(C)c(Nc2nc3cccc(N(CC4CC4)CC4CC4)c3cc2C)c(C)c1
[1]
  IC50: 75 nM

## Cc1cc(C)c(Nc2nc3cccc(N(CC4CCOCC4)CC4CC4)c3cc2C)c(C)c1
[1]
  IC50: 742 nM

## Cc1cc(C)c(Nc2nc3cccc(N(CC4CC4)C4CCOCC4)c3cc2C)c(C)c1
[2]
  IC50: 255 nM
[1]
  IC50: 90 nM

## CCCN(CCC)c1cccc2nc(Nc3c(OC)cc(COC)cc3OC)c(C)cc12
[1]
  IC50: 472 nM

## CCCN(CCC)c1cccc2nc(Nc3c(OC)cc(OC)cc3OC)c(C)cc12
[1]
  IC50: > 1000 nM
